An excerpt weighted towards active compounds, which were near 3.3% of everything screened.
E-sel inducer: E-selectin induction in HUVECs, primary screen, imaging, HUVEC, immunofluorescence imaging, single point | P16581 | normalized: neutral wells 0, TNF-alpha wells 100 | actives 0.37% (n = 260,000) | activation, % at 7.58 µM;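 active means mean E-selectin-positive cell signal at least 10% of the positive control, reached in at least 60% of replicates, without over 20% cell loss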
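Material: HUVEC primary endothelial cells; Amount: 3,000 cells per well; Dosing: single concentration; Medium: EGM-2 growth medium on 0.1% gelatin-coated wells; Read-out basis: percent E-selectin-positive cells; Signal: immunofluorescence imaging; Control set: TNF-alpha, DMSO.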
XiGFP reactiv: activators of inactive X chromosome reactivation, primary screen, imaging, XiGFP fibroblasts, GFP high-content imaging, set 2 | XiGFP mouse fibroblasts, % GFP-positive cells imaging, 3 d; cells co-treated with 5-aza-dC sensitizer; scaled so ellipticine positive control = 100% | activation, % at 7.58 µM | actives 0.055% (n = 360,000) | AID 743238, 2013;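 active means mean normalized replicate activation at least 10% and every replicate at or above 10%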;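 further: 0% = median of on-plate neutral control wells and 100% = ellipticine 6 µM median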
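Material: SV40-immortalized XiGFP fibroblast cells, line 68-5-11 | Buffer or medium: DMEM containing 5-aza-dC | Dosing: One concentration, pinned | Times: 3 d treatment, 15 min room-temperature fixation | Controls: Ellipticine 6 µM positive control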
Statin myotox sup: suppressors of statin myotoxicity in C2C12 myotubes, primary screen, cell-based, single point, plate reader | C2C12 myotubes + simvastatin, ATP luminescence, 48 h; scaled: DMSO 0, geranylgeraniol control 100 | rescue of ATP level, % at 7.49 µM | actives 0.78% (n = 330,000);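 active means mean ATP rescue above about 67%, or every replicate alone reaching that limit, limit read from the data, passing the limit was not always enough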;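 further: myotubes were challenged with 10 µM simvastatin during compound exposure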
PglD DTNB: C. jejuni PglD acetyltransferase inhibitors, primary screen, biochemical, DTNB colorimetric, single point. inhibition, % at 12.5 µM. purified PglD enzyme, DTNB colorimetric CoA detection. actives 0.098% (n = 360,000). UDP-N-acetylbacillosamine N-acetyltransferase PglD (Campylobacter jejuni); in the data active means inhibition above about 16%, passing the limit was not always enough
DENV2 CPE: inhibitors of DENV2 cytopathic effect, primary screen, cell-based, plate reader, single concentration. CPE inhibition, % at 9.99 µM. actives 1.7% (n = 350,000). AID 651640, 2012. DENV2-infected cells, cytopathic effect rescue; in the data active means CPE inhibition above about 20%, passing the limit was not always enough; tested in BHK-21 cells;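 further: 0% = median of neutral control wells and 100% = median of positive control wells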
FGF22 binding: binders of human FGF22 protein, primary screen, FGF22 synaptogenesis inhibitor project, biophysical, thermal shift, single point; Fibroblast growth factor 22 (Homo sapiens), Q9HCT0; actives 1.5% (n = 340,000); recombinant FGF22 thermal shift, SYPRO orange fluorescence; percent of sucrose octasulfate shift, DMSO zero; activity (Tm shift, normalised), % at 9.99 µM;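 active means mean Tm shift, scaled 0 neutral to 100 positive control, at about 1.3% or above, every replicate too, limit read from the data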
Target sequence (Q9HCT0 whole entry, looked up): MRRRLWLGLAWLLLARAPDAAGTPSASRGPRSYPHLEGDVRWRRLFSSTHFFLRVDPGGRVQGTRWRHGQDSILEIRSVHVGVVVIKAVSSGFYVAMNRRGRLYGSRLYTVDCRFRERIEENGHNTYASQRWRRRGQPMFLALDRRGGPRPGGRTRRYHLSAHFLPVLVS
Active calls of the source: *.

Screening CCCC[C@@H]1C=C(C(=O)O)[C@H](c2ccc3c(c2)OCO3)N1S(=O)(=O)c1ccc(C)cc1 returned E-sel inducer 0, XiGFP reactiv 1, Statin myotox sup 17, PglD DTNB 1, DENV2 CPE -5 and FGF22 binding 1.8*.
For O=C1CC(c2ccccc2)CC(O)=C1C=Nc1ccccc1 (stereo not given) the results were XiGFP reactiv 0, DENV2 CPE -2 and FGF22 binding 44*.
Screening CCn1c(SCC(=O)N2CCCCC2)nc(O)cc1=O returned PglD DTNB -7.
CCOc1ccc(C(=O)NCC(=O)OCC(=O)N2CCCCC2)cc1 was read as Statin myotox sup -2 and PglD DTNB 8.
`CC(C)CC1C(=O)N(Cc2cn(Cc3ccco3)nn2)CCS(=O)(=O)N1Cc1ccc(-c2cccc(CO)c2)cc1` (stereo not given) gave E-sel inducer 0, XiGFP reactiv 0, Statin myotox sup -11, PglD DTNB 0, DENV2 CPE 14 and FGF22 binding 0.
Screening NC(=O)c1cc(Cl)cn(-c2ccccc2)c1=O returned E-sel inducer 0, XiGFP reactiv 0, Statin myotox sup 5, PglD DTNB -4, DENV2 CPE 82* and FGF22 binding 0.
For C/C=C/c1ccc([C@@H]2[C@H](CO)N(CCC(F)(F)F)C23CN(C(=O)COC)C3)cc1 the results were E-sel inducer 0, XiGFP reactiv 0, DENV2 CPE 15 and FGF22 binding 0.
CCOCCCNC(=O)/C(C#N)=C/c1cc(C)c(O)c(C)c1 was read as E-sel inducer 4, XiGFP reactiv 0, DENV2 CPE 0 and FGF22 binding 43*.
`Cc1cccc(-c2ccc([C@H]3[C@H]4CN(C(=O)NC5CCCCC5)CC(=O)N4[C@H]3CO)cc2)c1` gave E-sel inducer 1, XiGFP reactiv 0 and DENV2 CPE -4.
For C[C@@H]1CN([C@@H](C)CO)C(=O)c2cc(-c3cccnc3)cnc2O[C@@H]1CN(C)Cc1ccc(-c2ccccc2)cc1 the results were E-sel inducer 0, XiGFP reactiv -1, Statin myotox sup -8, PglD DTNB -10, DENV2 CPE 37* and FGF22 binding 0.
CO[C@H]1CN(C)C(=O)c2ccc(NC(C)=O)cc2OC[C@@H](C)N(S(=O)(=O)c2cn(C)cn2)C[C@@H]1C was read as E-sel inducer 0, XiGFP reactiv 0, Statin myotox sup 7, PglD DTNB -3, DENV2 CPE 26* and FGF22 binding 0.
C[C@@H]1CN(C)C(=O)Cc2cc(N)ccc2O[C@H]1CN(C)C(=O)OC(C)(C)C was read as XiGFP reactiv 0.
Screening C[C@@H]1CN([C@@H](C)CO)C(=O)Cc2cc(NS(=O)(=O)c3cn(C)cn3)ccc2O[C@@H]1CN(C)S(C)(=O)=O returned E-sel inducer -4, XiGFP reactiv 1, Statin myotox sup 29, PglD DTNB 0, DENV2 CPE -9 and FGF22 binding 0.
`C[C@@H]1CCCCO[C@H](CN(C)C(=O)Cc2ccccc2)[C@H](C)CN([C@H](C)CO)C(=O)c2cc(NC(=O)c3ccccc3)ccc2O1` gave XiGFP reactiv 0, PglD DTNB 1, DENV2 CPE -6 and FGF22 binding 0.
`COc1ccc(S(=O)(=O)N2C[C@@H](O)COC[C@@H]3O[C@H](CC(=O)NCc4ccc(Cl)c(Cl)c4)CC[C@H]32)cc1` gave E-sel inducer 0, XiGFP reactiv 0, Statin myotox sup 2, PglD DTNB -4, DENV2 CPE -4 and FGF22 binding -1.
Screening COc1ccc(NC(=O)Nc2cccc3c2O[C@H](CN(C)C(=O)NC2CCCCC2)[C@H](C)CN([C@H](C)CO)C3=O)cc1 returned E-sel inducer 32*, XiGFP reactiv 0, Statin myotox sup -4, PglD DTNB 3, DENV2 CPE -4 and FGF22 binding -1.
Cc1ccnc2nc(C(=O)OCCOc3ccccc3)nn12 was read as Statin myotox sup -4 and PglD DTNB 0.
For COc1ccccc1/C=C(/NC(=O)c1ccccc1)C(=O)NCCN1CCOCC1 the results were E-sel inducer 0, XiGFP reactiv 0, DENV2 CPE 0 and FGF22 binding 44*.
CCCN(C)C[C@@H]1Oc2cc(C#Cc3cccc(OC)c3)ccc2S(=O)(=O)N([C@@H](C)CO)C[C@@H]1C was read as E-sel inducer 0, XiGFP reactiv -1, Statin myotox sup 10, PglD DTNB 7 and FGF22 binding 0.
`O=C(/C=C/c1ccccc1Cl)Nc1ccc(Cl)cn1` gave XiGFP reactiv 0 and FGF22 binding 43*.
`C[C@H](CO)N1C[C@H](C)[C@H](CN(C)Cc2cccnc2)Oc2cc(C3=CCCC3)ccc2S1(=O)=O` gave E-sel inducer 0, XiGFP reactiv 0, Statin myotox sup 14, PglD DTNB 0, DENV2 CPE 28* and FGF22 binding 0.
Screening Cc1cccc(NC(=S)N2CCC(c3nc4ccccc4o3)CC2)c1C returned Statin myotox sup -14, PglD DTNB -1, DENV2 CPE 17 and FGF22 binding -1.
COCc1c(Br)c(C)[nH]c(=O)c1C#N was read as Statin myotox sup -7 and PglD DTNB 6.
Screening CC1=C(C(=O)N2CCOCC2)C(c2ccc(OC(F)F)cc2)NC(=S)N1c1ccccc1 (stereo not given) returned XiGFP reactiv 0, DENV2 CPE 3 and FGF22 binding 43*.

From PubChem BioAssay
